The values below come from ChEMBL document CHEMBL1156478, “Loss of huntingtin function complemented by small molecules acting as repressor element 1/neuron restrictive silencer element silencer modulators” (J Biol Chem, 2007).

The source made the active and inactive calls. The rule behind the calls is not given here.

For assay [1], the system named is ST14A. In words: (§1) […] of REST/NRSF-coupled repression of luciferase tagged rat RE1/NRSE BDNF promoter activity expressed in ST14A cells assessed as increase in luciferase activity. Type of assay: cell-based. The method, boiled down:
(§2)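 Stable ST14A clone carrying RE1/NRSE(BDNF)-firefly luciferase, selected for DN:REST responsiveness; cells in 96 wells exposed after adhesion to compounds (DMSO, 10 mM stock) in triplicate, 72 h; luciferin added, luminescence expressed as RLU per µg protein (BCA), relative to untreated; EC50 from dose–response.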

Assay [2] concerns ST14A. In words: […] of REST/NRSF-coupled repression of luciferase tagged rat RE1/NRSE BDNF promoter activity expressed in ST14A cells at 75 nM assessed as increase in luciferase activity. Type of assay: cell-based. In a few lines:
as §2

Assay [3] has as its system ST14A. In words: Induction of REST/NRSF-coupled repression of luciferase tagged rat RE1/NRSE BDNF promoter activity expressed in ST14A cells at 5 nM assessed as increase in luciferase activity. It counts as cell-based. The method, boiled down:
(§3)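 ST14A rat neural cells stably carrying RE1/NRSE(BDNF)-luciferase reporter (DiaNRSE-Luc8 clone), grown in DMEM/10% heat-inactivated FBS at 33 °C, 5% CO2. Compounds from 10 mM DMSO stocks added to cells plated the day before; 72 h exposure in 96-well format, triplicate. Firefly luciferase read after luciferin, expressed as RLU per µg protein (BCA) relative to untreated cells.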

Assay [4] concerns ST14A. In words: Induction of REST/NRSF-coupled repression of luciferase tagged rat RE1/NRSE BDNF promoter activity expressed in ST14A cells at 10 nM assessed as increase in luciferase activity. It counts as cell-based. The method, boiled down:
as §3

Assay [5] is described as follows: as §1. It counts as cell-based. The method, boiled down: as §2
Assay [6] is described as follows: Increase in BDNF protein expression in […]/HdhQ11 cells expressing homozygous mutant huntingtin gene at 200 nM after 72 hrs by ELISA relative to control. Type of assay: functional. In a few lines:
(§4)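 BDNF protein after 72 h compound exposure: lysis in Tris-HCl pH 7.5, 150 mM NaCl, 1% Triton X-100, 10% glycerol, EDTA/EGTA, protease inhibitors; homogenized, sonicated, centrifuged 15 min at 4 °C; supernatant assayed by BDNF immunoassay, normalized to BCA total protein; fold over untreated cells.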
A general note: In an ELISA, binding on a coated surface is turned into a signal by an enzyme label.

Assay [7] has as its system ST14A. In words: Increase in BDNF mRNA expression in rat ST14A cells expressing RE1/NRSE BDNF promoter after 72 hrs by RT-PCR relative to control. It counts as functional, cell-based. The method, boiled down: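 Cells treated 72 h; total RNA (1 µg) reverse transcribed, three independent reactions per RNA stock, triplicate SYBR Green real-time PCR with 25 ng cDNA, 0.2 µM primers; BDNF cycling 95 °C 10 min then 40 × (95 °C 10 s, 56 °C 10 s, 72 °C 20 s), melt-curve check; normalized to β-actin, fold over untreated; three independent experiments.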

Assay [8] deals with ST14A. In words: Increase in BDNF protein expression in rat ST14A cells expressing RE1/NRSE BDNF promoter after 72 hrs by ELISA relative to control. Type of assay: functional, cell-based. The method, boiled down: as §4
For assay [9], the system named is ST14A. Description: Increase in RE1/NRSE promoter regulated synapsin I mRNA expression in rat ST14A cells at 200 nM after 72 hrs by RT-PCR relative to control. Type of assay: functional, cell-based. The method, boiled down:
(§5)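 72 h exposure; SYBR Green real-time PCR for synapsin I and M4: 95 °C 3 min, then 40 × (95 °C 30 s, 58 °C 30 s, 72 °C 30 s), melt curve 55–94 °C; normalized to β-actin, fold over untreated; triplicate reactions.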

Assay [10] has as its system ST14A. Description: Increase in RE1/NRSE promoter regulated muscarinic M4 receptor mRNA expression in rat ST14A cells at 200 nM after 72 hrs by RT-PCR relative to control. It counts as functional, cell-based. In a few lines:
as §5

In assay [11] the test system is ST14A. In words: Increase in REST/NRSF mRNA expression in rat ST14A cells after 72 hrs by RT-PCR relative to control. It counts as functional, cell-based. In a few lines: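 REST/NRSF transcript by SYBR Green real-time PCR after 72 h exposure: 95 °C 3 min, then 45 × (95 °C 30 s, 60 °C 30 s, 72 °C 30 s), melt curve 55–94 °C; normalized to β-actin, fold over untreated; triplicate reactions.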

Assay [12] relates to ST14A. In words: Increase in E2F1 mRNA expression in rat ST14A cells after 72 hrs by RT-PCR relative to control. Type of assay: functional, cell-based. In a few lines:
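E2F1 SYBR Green real-time PCR after 72 h exposure: 95 °C 10 min, then 40 × (95 °C 15 s, 60 °C 1 min), fluorescence read at 60 °C, melt curve 55–94 °C; normalized to β-actin, fold over untreated cells; triplicate reactions.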

Assay [13] has as its system neural. In words: Increase in BDNF protein expression in neural cells overexpressing huntingtin mutant gene after 72 hrs by ELISA relative to control. Type of assay: functional, cell-based. In a few lines: as §4
A short description of assay [14]: Increase in cell viability of stress-exposed […]/HdhQ11 cells expressing homozygous mutant huntingtin gene at 50 nM after 48 hrs by MTT assay. It counts as functional. In a few lines:
(§6)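 Cells plated at 80,000/well in triplicate, 24 h at 33 °C, washed, switched to serum-deprived medium at 37 °C as stress, with or without compound; MTT read 48 h after treatment, formazan at 560 nm after 1 h at 37 °C; three independent experiments.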
(Formazan colour is commonly taken as a measure of viable cells.)

In assay [15] the test system is STHdhQ11/HdhQ11. In words: Increase in cell viability of stress-exposed […]/HdhQ11 cells expressing homozygous mutant huntingtin gene at 25 nM after 48 hrs by MTT assay. It counts as functional, cell-based. In a few lines: as §6
Assay [16] deals with STHdhQ11/HdhQ11. Description: Effect on REST/NRSF translocation in mouse STHdhQ11/HdhQ11 cells expressing homozygous mutant huntingtin gene.
For assay [17], the species on record is Mus musculus. In words: Effect on cell proliferation of stress-exposed mouse STHdhQ11/HdhQ11 cells expressing homozygous mutant huntingtin gene assessed as BrdUrd incorporation.
Assay [18] concerns ST14A. In words: […] of REST/NRSF-coupled repression of luciferase tagged rat RE1/NRSE BDNF promoter activity expressed in ST14A cells at 25 nM assessed as increase in luciferase activity. Type of assay: cell-based. The note with it: TDE = time-dependent effect.
Assay [19] in a line: Increase in BDNF protein expression in […]/HdhQ11 cells expressing homozygous mutant huntingtin gene at 50 nM after 72 hrs by ELISA relative to control. Type of assay: functional. The method, boiled down:
as §4

For the compound `CC(/C=C/C(=O)NO)=C\[C@@H](C)C(=O)c1ccc(N(C)C)cc1`, the Activity entry in [1] is “Dose-dependent effect”. Also, in [2], the result was Active.

As to `O=C(O)CC[N+](=O)[O-]`, the outcome in assay [3] and in [4] was inactive.

For the compound `Cc1ccn2c(-c3csc(Nc4ccc(N(C)C)cc4)n3)c(C)nc2c1`, the 50% effective concentration (EC50) in assay [5] came out at 20 nM. In assay [6], the “fold change (FC)” value came to 2. For the same compound, the result in assay [2], in [9], in [10], in assay [13] and in assay [15] was Active. In addition, the Activity result is “Dose-dependent effect” in assay [7], “Dose-dependent effect” in assay [8] and 17% in [14]. In addition, the result in assay [11], in assay [12], in [16] and in [17] was inactive.

As for `O=C(CCCCCCC(=O)Nc1ccccc1)NO`, the outcome in assay [11] and in assay [12] was Active.

With `CN[C@@H]1C[C@H]2O[C@@](C)([C@@H]1OC)n1c3ccccc3c3c4c(c5c6ccccc6n2c5c31)C(=O)NC4`, in assay [4], the result was inactive.

For the compound `COc1ccc(Nc2nc(-c3c(C)nc4cc(C)ccn34)cs2)cc1`, the EC50 in assay [5] was 12 nM. Further, the Activity entry in [1] is “Dose-dependent effect”; in assay [18] it was “tde”; in [7] it was “Dose-dependent effect”; in [8], “Dose-dependent effect”. Also, in assay [6], the “fold change (FC)” value turned out to be 2. Further, the result in [2], in [9], in assay [10] and in assay [13] was Active. Moreover, the result in assay [11], in [12] and in [16] was inactive.

Regarding `Cc1nc2ncccn2c1-c1csc(Nc2ccc(N(C)C)cc2)n1`, the EC50 in assay [5] was determined as 20 nM. Besides, the result in [2], in assay [9], in assay [10] and in assay [13] was Active. Moreover, the Activity entry in assay [7] and in assay [8] was “Dose-dependent effect” throughout. Moreover, the outcome in [11], in [12] and in assay [16] was inactive. Moreover, the “fold change (FC)” value in assay [19] is on record as 1.6.

The EC50 is the concentration needed to bring the measured effect to its halfway point.
